Series [1] has as its system Rattus norvegicus. Kind of series: Antiallodynic activity in rat spinal nerve ligation model of neuropathic pain assessed as suppression of mechanical allodynia at 100 mg/kg, po after 5 hrs. Type of series: functional, organism-based. The arrangement: dose 100 mg/kg. A digest of the protocol: (§1)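 Rats with induced neuropathic pain, dosed orally at 100 mg/kg (n = 5 per group), with gabapentin 100 mg/kg po as reference. Mechanical and cold allodynia were followed over days after nerve injury and hours after dosing. Significance was tested by unpaired t-test (P < 0.05).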

Series [2] has as its target T1, Voltage-dependent T-type calcium channel subunit alpha-1G (Homo sapiens, UniProt O43497). The experiment in a line: Inhibition of T-type calcium channel alpha1G expressed in human HEK293 cells assessed as KCl-induced depolarization after 60 mins by FDSS6000 assay. Type of series: cell-based.
The test system of series [3] is Rattus norvegicus. The experiment in a line: Antiallodynic activity in rat spinal nerve ligation model of neuropathic pain assessed as inhibition of cold allodynia at 100 mg/kg, po after 5 hrs. The format is functional, organism-based. The arrangement: dose 100 mg/kg. In outline: as §1
Series [4] in a line: Metabolic stability in human hepatic microsomes at 1 uM after 60 mins by LC-MS/MS analysis. The format is ADME, Liver. The following applies: 1 h. A digest of the protocol: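 Human liver microsomes (0.5 mg/ml) with compound (1 μM) in 0.1 M potassium phosphate, pH 7.4, at 37 °C; started with β-NADPH (1.2 mM). Sampled at 0, 5, 15, 30 and 60 min, quenched with acetonitrile containing internal standard, analysed by LC–MS/MS. Reported as % parent remaining; mean of duplicate experiments.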

The target of series [5] is Voltage-gated inwardly rectifying potassium channel KCNH2 (Homo sapiens, UniProt Q12809). The experiment in a line: Inhibition of human ERG by patch clamp assay.
Chain of Voltage-gated inwardly rectifying potassium channel KCNH2 (Q12809 whole entry): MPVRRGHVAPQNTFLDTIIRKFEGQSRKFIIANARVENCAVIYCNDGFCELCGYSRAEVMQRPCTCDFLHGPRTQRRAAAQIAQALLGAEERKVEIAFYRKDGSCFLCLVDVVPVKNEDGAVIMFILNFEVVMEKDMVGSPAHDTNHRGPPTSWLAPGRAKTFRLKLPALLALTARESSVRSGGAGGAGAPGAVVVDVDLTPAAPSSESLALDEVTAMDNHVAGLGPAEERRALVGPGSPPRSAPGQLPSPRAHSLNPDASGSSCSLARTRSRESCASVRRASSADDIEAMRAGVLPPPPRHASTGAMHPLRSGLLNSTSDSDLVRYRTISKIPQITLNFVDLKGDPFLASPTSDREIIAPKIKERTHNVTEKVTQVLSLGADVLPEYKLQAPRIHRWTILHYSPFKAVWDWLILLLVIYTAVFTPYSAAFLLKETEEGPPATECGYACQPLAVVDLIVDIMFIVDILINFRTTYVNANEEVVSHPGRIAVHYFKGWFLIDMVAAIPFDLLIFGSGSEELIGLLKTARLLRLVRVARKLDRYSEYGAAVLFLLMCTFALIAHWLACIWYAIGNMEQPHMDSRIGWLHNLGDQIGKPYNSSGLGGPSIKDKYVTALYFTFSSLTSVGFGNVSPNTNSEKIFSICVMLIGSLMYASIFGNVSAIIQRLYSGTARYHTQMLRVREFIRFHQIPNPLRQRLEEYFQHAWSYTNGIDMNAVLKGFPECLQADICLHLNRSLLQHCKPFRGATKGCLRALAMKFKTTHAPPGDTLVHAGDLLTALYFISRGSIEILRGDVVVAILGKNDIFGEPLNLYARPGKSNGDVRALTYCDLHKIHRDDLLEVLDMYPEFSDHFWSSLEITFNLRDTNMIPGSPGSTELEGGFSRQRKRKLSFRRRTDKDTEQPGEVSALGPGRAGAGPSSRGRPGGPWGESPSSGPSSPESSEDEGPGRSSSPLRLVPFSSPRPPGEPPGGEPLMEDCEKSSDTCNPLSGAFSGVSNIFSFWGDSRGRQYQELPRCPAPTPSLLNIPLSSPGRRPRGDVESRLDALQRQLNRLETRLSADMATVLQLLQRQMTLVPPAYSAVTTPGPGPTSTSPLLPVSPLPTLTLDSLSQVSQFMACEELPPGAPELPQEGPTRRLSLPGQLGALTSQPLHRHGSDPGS
Series [6] deals with T1, Voltage-dependent T-type calcium channel subunit alpha-1G. Kind of series: Inhibition of T-type calcium channel alpha1G expressed in human HEK293 cells assessed as KCl-induced depolarization at 10 uM after 60 mins by FDSS6000 assay. The format is cell-based.

Structures are written as SMILES. pIC50: −log10 of the molar value. Activity calls are given as the source filed them. No cut-off for these calls is given here.

In general, pIC50 refers to the IC50 on a negative log10 scale, so that one unit is a factor of ten. The term inhibition denotes the percentage by which the read-out fell short of the control.

T1 sequence (O43497 whole entry): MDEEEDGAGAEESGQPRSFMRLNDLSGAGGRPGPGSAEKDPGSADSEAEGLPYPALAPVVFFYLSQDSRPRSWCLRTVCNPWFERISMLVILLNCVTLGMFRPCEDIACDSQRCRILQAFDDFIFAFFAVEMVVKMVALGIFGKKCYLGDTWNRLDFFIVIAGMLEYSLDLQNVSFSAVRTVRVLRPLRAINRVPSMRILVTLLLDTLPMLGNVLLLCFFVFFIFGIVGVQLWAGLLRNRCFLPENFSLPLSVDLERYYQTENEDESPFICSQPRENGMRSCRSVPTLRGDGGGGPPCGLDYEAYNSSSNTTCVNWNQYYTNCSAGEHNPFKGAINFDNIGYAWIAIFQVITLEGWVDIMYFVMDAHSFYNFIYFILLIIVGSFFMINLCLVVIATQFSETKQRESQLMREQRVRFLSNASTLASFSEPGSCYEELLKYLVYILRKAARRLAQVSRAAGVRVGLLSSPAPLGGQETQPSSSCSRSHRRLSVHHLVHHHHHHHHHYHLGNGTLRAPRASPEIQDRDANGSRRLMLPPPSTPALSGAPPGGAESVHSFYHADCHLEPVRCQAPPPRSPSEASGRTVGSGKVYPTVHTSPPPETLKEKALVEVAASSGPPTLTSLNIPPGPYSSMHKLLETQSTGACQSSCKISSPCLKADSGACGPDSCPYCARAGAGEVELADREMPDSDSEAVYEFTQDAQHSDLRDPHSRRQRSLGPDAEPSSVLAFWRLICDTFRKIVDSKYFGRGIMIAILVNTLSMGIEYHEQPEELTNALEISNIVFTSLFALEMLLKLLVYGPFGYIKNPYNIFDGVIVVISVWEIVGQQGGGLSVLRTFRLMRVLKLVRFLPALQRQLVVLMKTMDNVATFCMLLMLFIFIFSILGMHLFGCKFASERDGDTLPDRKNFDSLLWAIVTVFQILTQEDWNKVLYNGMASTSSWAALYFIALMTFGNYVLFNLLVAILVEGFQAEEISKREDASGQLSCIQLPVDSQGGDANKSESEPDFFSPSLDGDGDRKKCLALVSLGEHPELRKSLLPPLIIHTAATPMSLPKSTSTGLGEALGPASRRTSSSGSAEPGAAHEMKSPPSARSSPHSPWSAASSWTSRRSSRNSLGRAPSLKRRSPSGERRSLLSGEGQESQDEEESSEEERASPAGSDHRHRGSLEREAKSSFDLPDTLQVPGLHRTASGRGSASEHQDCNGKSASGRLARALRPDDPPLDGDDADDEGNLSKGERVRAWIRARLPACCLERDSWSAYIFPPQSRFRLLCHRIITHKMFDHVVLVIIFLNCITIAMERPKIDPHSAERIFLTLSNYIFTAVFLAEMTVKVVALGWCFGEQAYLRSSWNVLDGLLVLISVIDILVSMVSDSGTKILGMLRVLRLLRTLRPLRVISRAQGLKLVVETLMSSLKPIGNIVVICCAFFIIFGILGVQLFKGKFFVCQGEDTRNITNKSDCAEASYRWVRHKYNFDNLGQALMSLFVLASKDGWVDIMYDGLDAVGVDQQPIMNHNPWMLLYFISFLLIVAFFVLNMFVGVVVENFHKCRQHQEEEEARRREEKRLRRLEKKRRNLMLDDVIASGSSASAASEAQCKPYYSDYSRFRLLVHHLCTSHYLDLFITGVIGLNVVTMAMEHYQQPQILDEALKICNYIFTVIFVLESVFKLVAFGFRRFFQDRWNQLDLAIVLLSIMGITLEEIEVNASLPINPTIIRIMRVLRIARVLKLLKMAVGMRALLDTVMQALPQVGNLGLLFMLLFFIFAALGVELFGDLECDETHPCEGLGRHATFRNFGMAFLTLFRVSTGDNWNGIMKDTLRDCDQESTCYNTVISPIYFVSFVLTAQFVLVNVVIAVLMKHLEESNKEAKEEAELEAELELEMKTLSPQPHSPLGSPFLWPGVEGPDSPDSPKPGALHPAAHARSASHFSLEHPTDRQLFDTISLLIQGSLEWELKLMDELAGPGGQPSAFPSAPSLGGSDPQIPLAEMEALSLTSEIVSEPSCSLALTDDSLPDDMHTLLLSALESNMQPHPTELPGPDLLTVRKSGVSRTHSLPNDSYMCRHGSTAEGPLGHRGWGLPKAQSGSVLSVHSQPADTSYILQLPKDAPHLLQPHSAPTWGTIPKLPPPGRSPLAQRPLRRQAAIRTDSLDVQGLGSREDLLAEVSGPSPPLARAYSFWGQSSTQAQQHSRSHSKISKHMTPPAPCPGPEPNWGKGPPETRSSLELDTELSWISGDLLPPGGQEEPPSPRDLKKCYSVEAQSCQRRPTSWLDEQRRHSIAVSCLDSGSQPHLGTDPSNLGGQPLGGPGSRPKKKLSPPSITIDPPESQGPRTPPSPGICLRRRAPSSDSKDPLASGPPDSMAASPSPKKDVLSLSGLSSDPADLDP

Regarding `COc1cc(OC)cc(C(=O)NCC2(C(=O)O)CCN(Cc3ccc(C(F)(F)F)cc3)CC2)c1.Cl`, the outcome with Rattus norvegicus [1] was Active. Also, in series [2], the pIC50 was 5.14. In addition, in the series on Rattus norvegicus [3], the inhibition entry is “Active”. For the same compound, in series [4], the Stability result was “Stable”.
`CC(C)Cc1cc(C(=O)NCC2(C#N)CCN(Cc3ccccc3C(F)(F)F)CC2)nn1-c1ccccc1`: in series [5], the pIC50 is 5.32. Moreover, in series [6], the inhibition amounted to 45.4%.
The compound `COC(=O)C1(CNC(=O)c2cc(OC)cc(OC)c2)CCN(Cc2ccccc2C(F)(F)F)CC1` gave a pIC50 in series [5] of 5.30. The inhibition in series [6] turned out to be 63.6%. The Stability entry in series [4] was “Unstable”.
For the compound `COc1ccccc1CN1CCC(C#N)(CNC(=O)c2cc(Cl)cc(Cl)c2)CC1`, the inhibition in series [6] was determined as 19.3%.
As for `N#CC1(CNC(=O)c2cc(Cl)cc(Cl)c2)CCN(CCc2ccccc2)CC1`, the pIC50 in series [5] was 6.44. For the same compound, the inhibition in series [6] was 71.8%.
For the compound `COC(=O)C1(CNC(=O)c2cc(Cl)cc(Cl)c2)CCN(Cc2ccc(OC)cc2)CC1`, the inhibition in series [6] amounted to 74.5%.
Same read-out and setting: as for `COc1cccc(CN2CCC(C#N)(CNC(=O)c3cc(OC)cc(OC)c3)CC2)c1`, the figure is 60.4%.
The same measure, in the same setting: as for `COC(=O)C1(CNC(=O)c2cc(Cl)cc(Cl)c2)CCN(Cc2cccc(C(F)(F)F)c2)CC1`, the figure is 72%; as for `COC(=O)C1(CNC(=O)c2cc(OC)cc(OC)c2)CCN(CCc2ccccc2)CC1`, 65%.
Turning to `COC(=O)C1(CNC(=O)c2cc(Cl)cc(Cl)c2)CCN(Cc2ccc(C(F)(F)F)cc2)CC1`, in series [5], the pIC50 was 6.54. Further, the inhibition in series [6] was 43.3%.
Take `COc1cc(OC)cc(C(=O)NCC2(C#N)CCN(CCc3ccccc3)CC2)c1`: the pIC50 in series [5] was 5.80. Moreover, in series [6], the inhibition is 61.9%. Also, in series [4], the Stability entry is given as “Unstable”.
Turning to `CC1(C)Oc2ccccc2C=C1CN1CCC(C#N)(CNC(=O)c2cc(Cl)cc(Cl)c2)CC1`, the inhibition in series [6] came to 13.6%.
On the same count and under the same terms, in the case of `COc1ccc(CN2CCC(C#N)(CNC(=O)c3cc(OC)cc(OC)c3)CC2)cc1` it was 53%.
As for `COC(=O)C1(CNC(=O)c2cc(Cl)cc(Cl)c2)CCN(Cc2ccccc2OC)CC1`, in series [5], the negative-log IC50 (pIC50) is 6.80. In series [6], the inhibition came to 68.5%.
For `N#CC1(CNC(=O)c2cc(Cl)cc(Cl)c2)CCN(Cc2cccc(C(F)(F)F)c2)CC1`, the inhibition in series [6] worked out at 8.76%.
Same read-out and setting: in the case of `CC(C)Cc1cc(C(=O)NCC2(C#N)CCN(Cc3ccc(C(F)(F)F)cc3)CC2)nn1-c1ccccc1` it was 13.9%; in that of `N#CC1(CNC(=O)c2cc(Cl)cc(Cl)c2)CCN(Cc2ccc(C(F)(F)F)cc2)CC1`, 8.7%; in that of `COC(=O)C1(CNC(=O)c2cc(OC)cc(OC)c2)CCN(CC2=Cc3ccccc3OC2(C)C)CC1`, 58%.
In series [5], `COc1cc(OC)cc(C(=O)NCC2(C#N)CCN(Cc3ccccc3C(F)(F)F)CC2)c1` gave a pIC50 of 5.32. Besides, the inhibition in series [6] came to 45.4%.
Compound `COC(=O)C1(CNC(=O)c2cc(OC)cc(OC)c2)CCN(Cc2cccc(C(F)(F)F)c2)CC1` had a pIC50 in series [5] of 5.55. Besides, in series [6], the inhibition amounted to 72%. Moreover, the Stability entry in series [4] was “Unstable”.
On to `COc1cc(OC)cc(C(=O)NCC2(C#N)CCN(CC3=Cc4ccccc4OC3(C)C)CC2)c1`, for which the pIC50 in series [5] is 5.33. Also, in series [6], the inhibition stood at 44.3%.
For the compound `N#CC1(CNC(=O)c2cc(Cl)cc(Cl)c2)CCN(Cc2ccccc2C(F)(F)F)CC1`, the inhibition in series [6] stood at 9.99%.
Turning to `CC(C)Cc1cc(C(=O)NCC2(C#N)CCN(CC3=Cc4ccccc4OC3(C)C)CC2)nn1-c1ccccc1`, the pIC50 in series [5] was 5.33. The inhibition in series [6] is 44.3%.
The like results for `COc1cc(OC)cc(C(=O)NCC2(C#N)CCN(Cc3ccccc3OC)CC2)c1` were, in that order, 6.04 and 50.9%.
The like results for `COC(=O)C1(CNC(=O)c2cc(Cl)cc(Cl)c2)CCN(Cc2cccc(OC)c2)CC1` were, in that order, 6.44 and 73%.
Regarding `COc1cccc(CN2CCC(C#N)(CNC(=O)c3cc(CC(C)C)n(-c4ccccc4)n3)CC2)c1`, the pIC50 in series [5] is 5.82. Besides, in series [6], the inhibition is 60.4%.
Take `COc1ccccc1CN1CCC(C#N)(CNC(=O)c2cc(CC(C)C)n(-c3ccccc3)n2)CC1`: the inhibition in series [6] was determined as 50.9%.
The same measure, in the same setting: as for `CC(C)Cc1cc(C(=O)NCC2(C#N)CCN(CCc3ccccc3)CC2)nn1-c1ccccc1`, the figure is 61.9%.
The compound `COC(=O)C1(CNC(=O)c2cc(OC)cc(OC)c2)CCN(Cc2ccccc2OC)CC1` showed a negative-log IC50 (pIC50) in series [5] of 5.72. Moreover, the inhibition in series [6] turned out to be 46.8%.
For the compound `COc1cc(OC)cc(C(=O)NCC2(C#N)CCN(Cc3cccc(C(F)(F)F)c3)CC2)c1`, in series [6], the inhibition turned out to be 15.8%.
In the case of `COC(=O)C1(CNC(=O)c2cc(OC)cc(OC)c2)CCN(Cc2ccc(C(F)(F)F)cc2)CC1`, the pIC50 in series [2] is 5.38. Also, in series [6], the inhibition was 64.3%. In addition, in series [4], the Stability result is reported as “Unstable”.
`COC(=O)C1(CNC(=O)c2cc(OC)cc(OC)c2)CCN(Cc2ccc(OC)cc2)CC1` had a pIC50 in series [5] of 6.32. The inhibition in series [6] was 59%.
As to `NCC1(CC(=O)O)CCCCC1`, the outcome in the series with Rattus norvegicus [1] was Active. For the same compound, the inhibition result in the series on Rattus norvegicus [3] was “Active”.
In the case of `COC(=O)C1(CNC(=O)c2cc(Cl)cc(Cl)c2)CCN(Cc2ccccc2C(F)(F)F)CC1`, the inhibition in series [6] worked out at 44.1%.
In series [5], `COC(=O)C1(CNC(=O)c2cc(OC)cc(OC)c2)CCN(Cc2cccc(OC)c2)CC1` showed a pIC50 of 6.51. Also, the inhibition in series [6] amounted to 56.2%.
With `COC(=O)C1(CNC(=O)c2cc(Cl)cc(Cl)c2)CCN(CCc2ccccc2)CC1`, in series [6], the inhibition was 77.2%.
`COC(=O)C1(CNC(=O)c2cc(Cl)cc(Cl)c2)CCN(CC2=Cc3ccccc3OC2(C)C)CC1` gave a pIC50 in series [5] of 4.86. Besides, the inhibition in series [6] was 33.9%.
As to `COc1cc(OC)cc(C(=O)NCC2(C#N)CCN(Cc3ccc(C(F)(F)F)cc3)CC2)c1`, the inhibition in series [6] was determined as 13.9%.
On the same count and under the same terms, as for `COc1ccc(CN2CCC(C#N)(CNC(=O)c3cc(Cl)cc(Cl)c3)CC2)cc1`, the figure is 16.1%; as for `CC(C)Cc1cc(C(=O)NCC2(C#N)CCN(Cc3cccc(C(F)(F)F)c3)CC2)nn1-c1ccccc1`, 15.8%.
Regarding `COc1ccc(CN2CCC(C#N)(CNC(=O)c3cc(CC(C)C)n(-c4ccccc4)n3)CC2)cc1`, the inhibition in series [6] turned out to be 53%.
On the same count and under the same terms, in the case of `COc1cccc(CN2CCC(C#N)(CNC(=O)c3cc(Cl)cc(Cl)c3)CC2)c1` it was 8.33%.

The values above are taken from ChEMBL document CHEMBL1833916, “Synthesis and biological evaluation of 4-piperidinecarboxylate and 4-piperidinecyanide derivatives for T-type calcium channel blockers” (Bioorg Med Chem Lett, 2011).
